pEC50, pKi: −log10 of the molar value. Converted amounts (≈) assume the structure as drawn.
Experiments:
Cannabinoid receptor 1 [1] = molecular target: T1, Cannabinoid receptor 1 (Homo sapiens, UniProt P21554); assay: Agonist activity at human cannabinoid CB1 receptor expressed in CHO cells after 5 hrs by luciferase reporter gene assay; assay type: functional, cell-based
How it was run: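 Functional agonism was tested in CHO cells doubly transfected with human CB1 and a luciferase reporter gene. Potency is reported as pEC50, the mean of three experiments.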

[2] = Aqueous solubility of the compound at phosphate buffer solution of pH 6.7; assay type: physicochemical
[3] = Aqueous solubility of the compound at citrate buffer of pH 5; assay type: physicochemical
[4] = Aqueous solubility of the compound at citrate buffer of pH 4.9; assay type: physicochemical
How it was run: (§1)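 MSF solubility of the HCl salt was measured in citrate buffer (nominal pH 5) and in PBS (nominal pH 7.4). The final pH of each solution was recorded and reported alongside the solubility in mg/L.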

[5] = Aqueous solubility of the compound at phosphate buffer solution of pH 7; assay type: physicochemical; how it was run: as §1
Brain = assay: AUC (0 to 1 hr) in ICR mouse brain at 0.5 umol/kg, iv; assay type: ADME, organism-based; set-up: dose 0.5 umol/kg, time < 1 hr, route intravenous; conditions: in vivo
How it was run: (§2)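 ICR mice received a single iv dose in saline vehicle. Brain and plasma levels were measured with terminal sampling under CO2. Plasma Cmax was taken at t = 0.05 h. Brain exposure was given as Cmax, tmax and AUC over 0–1 h, plus a brain:plasma Cmax ratio from the same study.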

[6] = Tmax in ICR mouse brain at 0.5 umol/kg, iv; assay type: ADME, organism-based; how it was run: as §2
[7] = Cmax in ICR mouse plasma at 0.5 umol/kg, iv after 0.05 hrs; assay type: ADME, organism-based; set-up: dose 0.5 umol/kg, route intravenous; how it was run: as §2
Cannabinoid receptor 2 = Cannabinoid receptor 2 (Homo sapiens, UniProt P34972); assay: Displacement of [3H]CP-55940 from human cannabinoid CB2 receptor expressed in insect Sf9 cells
Cannabinoid receptor 2, sequence (P34972 whole entry): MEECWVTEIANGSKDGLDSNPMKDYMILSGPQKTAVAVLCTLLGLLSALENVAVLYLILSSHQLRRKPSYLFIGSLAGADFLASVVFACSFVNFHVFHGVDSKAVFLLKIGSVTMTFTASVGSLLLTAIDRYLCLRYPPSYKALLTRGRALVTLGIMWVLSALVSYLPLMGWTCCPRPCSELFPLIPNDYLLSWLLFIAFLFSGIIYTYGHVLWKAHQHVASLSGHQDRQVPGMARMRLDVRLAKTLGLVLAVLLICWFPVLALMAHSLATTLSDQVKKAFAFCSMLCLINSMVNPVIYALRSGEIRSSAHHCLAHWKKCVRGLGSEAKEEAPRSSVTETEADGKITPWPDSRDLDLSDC
How it was run: (§3)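 Affinity at CB1 and CB2 came from radioligand competition binding with [3H]CP 55,940 and is reported as pKi.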

Cannabinoid receptor 1 [8] = molecular target: T1, Cannabinoid receptor 1; assay: Displacement of [3H]CP-55940 from human cannabinoid CB1 receptor expressed in insect Sf9 cells; how it was run: as §3
[9] = Elimination half life in ICR mouse at 0.5 umol/kg, iv; assay type: ADME, organism-based; conditions: in vivo, read-out: beta t1/2 (converted); how it was run: as §2
[10] = Clearance in ICR mouse at 0.5 umol/kg, iv; assay type: ADME, organism-based; conditions: in vivo; how it was run: as §2
[11] = Volume of distribution at steady state in ICR mouse at 0.5 umol/kg, iv; assay type: ADME, organism-based; conditions: in vivo, read-out: Vdss; how it was run: as §2
[12] = AUC in ICR mouse plasma at 0.5 umol/kg, iv; assay type: ADME; how it was run: as §2
[13] = Cmax in ICR mouse brain at 0.5 umol/kg, iv; assay type: ADME, organism-based; set-up: dose 0.5 umol/kg, route intravenous; how it was run: as §2
[14] = Intrinsic clearance in mouse liver microsomes; assay type: ADME, Microsome
Mus musculus = assay: Antinociceptive activity against Freund's complete adjuvant-induced […] pain in iv dosed mouse assessed as increase in tail flick latency by tail flick test; assay type: functional
[15] = Ratio of Cmax in brain to plasma in ICR mouse brain at 0.5 umol/kg, iv; assay type: ADME; conditions: brain and plasma; how it was run: as §2

T1 sequence (P21554 whole entry): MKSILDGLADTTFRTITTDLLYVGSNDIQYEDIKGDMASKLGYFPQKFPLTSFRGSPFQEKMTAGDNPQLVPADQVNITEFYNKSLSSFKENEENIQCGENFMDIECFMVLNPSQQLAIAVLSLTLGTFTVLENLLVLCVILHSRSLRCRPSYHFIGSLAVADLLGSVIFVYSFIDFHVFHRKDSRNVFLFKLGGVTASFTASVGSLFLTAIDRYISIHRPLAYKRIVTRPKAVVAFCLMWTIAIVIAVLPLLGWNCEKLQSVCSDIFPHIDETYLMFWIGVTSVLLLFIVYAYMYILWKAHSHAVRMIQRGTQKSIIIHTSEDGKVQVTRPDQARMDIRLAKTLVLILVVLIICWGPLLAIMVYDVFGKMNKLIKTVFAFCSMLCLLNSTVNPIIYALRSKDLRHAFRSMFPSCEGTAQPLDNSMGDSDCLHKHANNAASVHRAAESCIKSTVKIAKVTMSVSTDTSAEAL

C[C@@H]1CN(C)C[C@H](C)N1C(=O)c1cn2c3c(cccc13)OC[C@H]2C1CCCCC1
pEC50 (Cannabinoid receptor 1 [1]): 7.20

CCN1CCN(C(=O)c2cn(CC3CCCCC3)c3c(OC)cccc23)CC1
solubility [2]: 216 µg/mL (≈ 563 µM)
solubility [3]: 3400 µg/mL (≈ 8860 µM)
pEC50 (Cannabinoid receptor 1 [1]): 6.80

C[C@@H]1CN(C(=O)c2cn3c4c(cccc24)OC[C@H]3C2CCCCC2)C[C@H](C)N1
pEC50 (Cannabinoid receptor 1 [1]): 6.90

CCN1CCN(C(=O)c2cn3c4c(cccc24)CCC3C2CCCCC2)CC1 (configuration not stated)
solubility [4]: 3510 µg/mL (≈ 9250 µM)
solubility [5]: 114 µg/mL (≈ 300 µM)
pEC50 (Cannabinoid receptor 1 [1]): 7.60

C[C@@H]1CNC[C@H](C)N1C(=O)c1cn2c3c(cccc13)OC[C@H]2C1CCCCC1
pEC50 (Cannabinoid receptor 1 [1]): 6.10

COc1cccc2c(C(=O)N3C[C@@H](C)N(C)[C@@H](C)C3)cn(CC3CCCCC3)c12
pEC50 (Cannabinoid receptor 1 [1]): 7.60

C[C@H]1CN(C(=O)c2cn3c4c(cccc24)OC[C@H]3C2CCCCC2)CCN1C
AUC (Brain): 44.6 ng·h/g
Tmax [6]: 10.2 min
Cmax [7]: 51.5 ng/mL
pKi (Cannabinoid receptor 2): 9.40
pKi (Cannabinoid receptor 1 [8]): 8.70
half-life [9]: 13.8 min
clearance [10]: 134 mL/min/kg
Vd [11]: 2.6 L/kg
AUC [12]: 23.7 ng·h/mL
Cmax [13]: 76.2 ng/g
microsomal CLint [14]: > 180 µL/min/mg
ED50 (Mus musculus): 0.19 µmol/kg
Kp [15]: 1.48

CCN1CCN(C(=O)c2cn3c4c(cccc24)OC[C@@H]3C2CCCCC2)CC1
solubility [4]: > 4000 µg/mL
solubility [5]: 308 µg/mL (≈ 807 µM)
pEC50 (Cannabinoid receptor 1 [1]): < 5.00

CCN1CCN(C(=O)c2cn3c4c(cccc24)OC[C@H]3C2CCCCC2)CC1
pKi (Cannabinoid receptor 2): 8.40
pKi (Cannabinoid receptor 1 [8]): 7.90

O=C(c1cn2c3c(cccc13)OC[C@H]2C1CCCCC1)N1CCNCC1
pEC50 (Cannabinoid receptor 1 [1]): 5.40

CCN1CCN(C(=O)c2cn3c4c(cccc24)OCC3C2CCCCC2)CC1 (configuration not stated)
pEC50 (Cannabinoid receptor 1 [1]): 7.50

CCN1[C@H](C)CN(C(=O)c2cn(CC3CCCCC3)c3c(OC)cccc23)C[C@@H]1C
pEC50 (Cannabinoid receptor 1 [1]): 8.00

C[C@H]1CN(C(=O)c2cn3c4c(cccc24)OC[C@H]3C2CCCCC2)CCN1
pEC50 (Cannabinoid receptor 1 [1]): 6.30

— ChEMBL document CHEMBL1208772, “Design, synthesis, and structure-activity relationship study of conformationally constrained analogs of indole-3-carboxamides as novel CB1 cannabinoid receptor agonists” (Bioorg Med Chem Lett, 2010)
